The source of these data is ChEMBL document CHEMBL4825680, “Structure-based discovery of potent and selective small-molecule inhibitors targeting signal transducer and activator of transcription 3 (STAT3)” (Eur J Med Chem, 2021).

The source made the active and inactive calls. No cut-off for these calls is given here.

Series [1] is described as follows: Metabolic stability in human liver microsomes assessed as half life at 0.1 uM preincubated for 10 mins followed by NADPH addition and measured upto 60 mins by LC-MS/MS analysis. It is filed as ADME, Microsome. The conditions noted are these: time <=70 min. Put shortly: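 Microsomes at 0.33 mg/mL in 0.1 M Tris pH 7.4 with 5 mM MgCl2; compound final 0.1 μM (0.01% DMSO, 0.005% BSA). Preincubated 10 min at 37 °C, then started with 1 mM NADPH. Sampled at 0, 7, 17, 30 and 60 min and quenched with cold methanol. Centrifuged, then analysed by LC-MS/MS.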

The target of series [2] is T1, Signal transducer and activator of transcription 3 (Homo sapiens, UniProt P40763). Briefly: Inhibition of STAT3 phosphorylation at Tyr705 residue in human HCC70 cells after 3 hrs by Western blotting analysis. The format is cell-based. The conditions noted are these: dose 0.3-3 µM.
T1 sequence (P40763 whole entry): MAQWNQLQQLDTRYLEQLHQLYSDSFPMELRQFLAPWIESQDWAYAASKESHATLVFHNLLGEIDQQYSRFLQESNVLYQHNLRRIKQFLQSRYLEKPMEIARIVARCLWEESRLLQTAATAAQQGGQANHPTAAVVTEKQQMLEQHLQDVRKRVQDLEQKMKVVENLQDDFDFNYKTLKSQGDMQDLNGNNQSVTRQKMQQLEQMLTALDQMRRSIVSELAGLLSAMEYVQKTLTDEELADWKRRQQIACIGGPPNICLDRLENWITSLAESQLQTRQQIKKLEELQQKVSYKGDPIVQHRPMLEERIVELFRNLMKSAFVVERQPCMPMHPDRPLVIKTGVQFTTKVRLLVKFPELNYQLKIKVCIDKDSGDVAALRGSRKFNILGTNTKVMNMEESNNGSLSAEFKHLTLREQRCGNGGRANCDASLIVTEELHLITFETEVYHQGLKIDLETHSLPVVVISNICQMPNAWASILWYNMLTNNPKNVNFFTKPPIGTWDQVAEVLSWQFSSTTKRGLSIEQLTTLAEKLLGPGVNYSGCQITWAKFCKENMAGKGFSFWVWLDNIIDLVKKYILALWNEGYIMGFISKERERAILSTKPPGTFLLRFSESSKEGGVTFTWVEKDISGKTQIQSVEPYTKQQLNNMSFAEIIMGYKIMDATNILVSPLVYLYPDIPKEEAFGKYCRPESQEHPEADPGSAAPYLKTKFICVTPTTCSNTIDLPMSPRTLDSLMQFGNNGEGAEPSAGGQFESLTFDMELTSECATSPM
The subject of series [3] is HCC70. The series is described as follows: Effect on total STAT3 level in human HCC70 cells at 0.3 to 3 uM measured after 3 hrs by Western blot analysis. The format is functional, cell-based. As to conditions: dose 0.3-3 µM. The method, boiled down:
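Breast cancer cells were treated with vehicle (0.1% DMSO) or compound, then lysed in RIPA with PMSF and phosphatase inhibitors. 20–50 μg protein was run on 8 or 12% SDS-PAGE, blotted to PVDF, blocked in 5% BSA, probed with primary antibodies overnight at 4 °C, then HRP secondaries, with ECL detection.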

In series [4] the target is T1, Signal transducer and activator of transcription 3. The series is described as follows: Inhibition of STAT3 phosphorylation at Ser727 residue in human MDA-MB-231 cells at 3 uM after 3 hrs by Western blotting analysis. It is filed as cell-based.
In series [5] the target is T2, Signal transducer and activator of transcription 5A (Homo sapiens) (UniProt P42229).
T2 sequence (whole entry): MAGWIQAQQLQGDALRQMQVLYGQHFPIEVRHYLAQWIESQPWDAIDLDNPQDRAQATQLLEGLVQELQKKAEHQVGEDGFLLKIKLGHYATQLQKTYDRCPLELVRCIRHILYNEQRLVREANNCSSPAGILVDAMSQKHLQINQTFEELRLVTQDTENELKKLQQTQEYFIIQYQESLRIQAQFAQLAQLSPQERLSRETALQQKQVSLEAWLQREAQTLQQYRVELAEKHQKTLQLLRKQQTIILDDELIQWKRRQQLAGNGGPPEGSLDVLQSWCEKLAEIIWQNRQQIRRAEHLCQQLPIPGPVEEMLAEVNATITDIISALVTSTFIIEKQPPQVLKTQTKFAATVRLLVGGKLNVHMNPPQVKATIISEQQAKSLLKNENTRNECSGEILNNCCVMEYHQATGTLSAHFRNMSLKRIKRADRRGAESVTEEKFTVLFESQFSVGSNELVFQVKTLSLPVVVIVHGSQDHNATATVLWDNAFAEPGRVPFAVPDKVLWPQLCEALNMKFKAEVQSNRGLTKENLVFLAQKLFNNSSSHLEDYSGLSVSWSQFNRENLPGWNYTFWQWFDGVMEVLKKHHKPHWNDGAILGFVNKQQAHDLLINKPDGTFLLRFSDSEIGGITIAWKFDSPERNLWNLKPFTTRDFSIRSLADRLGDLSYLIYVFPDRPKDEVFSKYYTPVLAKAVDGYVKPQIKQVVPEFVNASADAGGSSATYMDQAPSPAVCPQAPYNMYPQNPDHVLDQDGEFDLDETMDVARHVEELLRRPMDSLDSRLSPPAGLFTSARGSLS
Briefly: Inhibition of STAT5 phosphorylation at Y694 residue in human HCC70 cells at 0.3 to 3 uM after 3 hrs by Western blotting analysis. It is filed as cell-based. The conditions noted are these: dose 0.3-3 µM.

Series [6] concerns the target T1, Signal transducer and activator of transcription 3. Briefly: Inhibition of HA-tagged STAT3 dimerization (unknown origin) expressed in HEK293T cells after 24 hrs by confocal microscopic analysis. It is filed as cell-based. As to conditions: dose 1-3 µM. The method, boiled down: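 HEK-293T cells transfected with HA-STAT3 and Flag-STAT3. After 24 h, treated with vehicle (0.1% DMSO) or compound for 24 h, with IL-6 100 ng/mL added for 30 min. Fixed in paraformaldehyde, permeabilised with Triton X-100, stained with anti-HA and anti-Flag plus Alexa 488/555 secondaries and DAPI. Confocal imaging for colocalisation.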

Series [7] has the same target. Briefly: Inhibition of HA-tagged STAT3 dimerization (unknown origin) expressed in HEK293T cells preincubated for 3 hrs followed by IL-3 stimulation by immunoprecipitation analysis. The conditions noted are these: dose 1-3 µM. It is filed as cell-based.
The test system of series [8] is MDA-MB-468. The series is described as follows: Antiproliferative activity against human MDA-MB-468 cells assessed as reduction in cell viability after 72 hrs by CCK8 assay. It is filed as functional, cell-based. The conditions noted are these: MDA-MB-468, 72 h. The method, boiled down:
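Cells seeded at 1000–8000 per well were grown overnight, then exposed to 0.1–100 μM compound or 0.1% DMSO vehicle for 72 h. CCK-8 was added for 0.5–4 h at 37 °C and absorbance read at 480 nm. Viability = (OD compound − blank)/(OD vehicle − blank) × 100, with medium as blank. IC50 fitted from three independent experiments.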

Series [9] has as its system HCC70. Briefly: Inhibition of colony formation in human HCC70 cells at 0.3 uM after 10 to 15 days by crystal violet staining based assay. As to conditions: time 10-15 day. It is filed as functional, cell-based. Put shortly:
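Cells seeded at 0.5×10^3–1×10^3 per well; compound added the next day. Medium and compound renewed every 2–3 days. After about 10–15 days, colonies fixed with 4% paraformaldehyde, stained with crystal violet, scanned and quantified by image analysis. Triplicate.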

Series [10] in a line: Induction of apoptosis in human MDA231-LM2-4175 cells assessed as viable cells at 3 uM after 48 hrs by Annexin-V-FITC/propidium iodide staining based flow cytometric analysis (reference value: 94.4%). The conditions noted are these: read-out: Activity. The format is functional.
Series [11] is described as follows: Induction of apoptosis in human MDA231-LM2-4175 cells assessed as late apoptotic cells at 3 uM after 48 hrs by Annexin-V-FITC/propidium iodide staining based flow cytometric analysis (reference value: 2.60%). It is filed as functional.
The subject of series [12] is MDA-MB-468. The series is described as follows: Induction of apoptosis in human MDA-MB-468 cells assessed as necrotic cells at 1 uM after 48 hrs by Annexin-V-FITC/propidium iodide staining based flow cytometric analysis (reference value: 0.240%). It is filed as functional.
A short description of series [13]: AUC(0 to last) in Sprague-Dawley rat at 10 mg/kg, po measured up to 24 hrs by LC-MS/MS analysis. The format is ADME, organism-based. The arrangement: route oral, dose 10 mg/kg, time <=24. As to conditions: in vivo. Put shortly:
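Male SD rats given a single oral dose of 10 mg/kg in DMSO/0.5% HPMC (5/95, v/v). Blood was drawn at 0.25, 0.5, 1, 2, 4, 8 and 24 h, and plasma was analysed by LC-MS/MS on a BEH phenyl column with a formic acid water/acetonitrile mobile phase.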

Series [14] in a line: Toxicity in NOD/SCID mouse xenografted with patient-derived breast cancer cells assessed as change in body weight at 5 to 15 mg/kg, ip administered once daily for 20 days. The conditions noted are these: in vivo, 480 h.

As for `O=C(Cc1c(-c2ccccc2)nc2ccccn12)Nc1ccc2c(c1)S(=O)(=O)C=C2`, in [1], the half-life at 0.1 µM worked out at 24.2 min. In addition, the inhibition entry in [2], in series [6] and in series [7] was “Dose-Dependent Effect” each time. Further, in the series on HCC70 [3], the result was inactive. The inhibition entry (in series [4]; with HCC70 [9]) was “Active” in each case. The inhibition entry in series [5] is “inactive”. For the same compound, the IC50 with MDA-MB-468 [8] was determined as 2.5 µM. The viability at 3 µM in series [10] stood at 83.4%. For the same compound, the Activity is 5.71% in [11], 1.54% with MDA-MB-468 [12] and “Non-Toxic” in [14]. Further, the area under the curve AUC(0-t) at 24 h in [13] came out at 0.0546 µg·h/mL.
